Assay results: ChEMBL document CHEMBL3822360, “Synthesis of new thiazolo-celecoxib analogues as dual cyclooxygenase-2/15-lipoxygenase inhibitors: Determination of regio-specific different pyrazole cyclization by 2D NMR” (Eur J Med Chem, 2016)
pIC50: −log10 of the molar value.

Columns and labels:
[1] = system: Rattus norvegicus; experiment: Anti-inflammatory activity in Wistar albino rat assessed as inhibition of carrageenan-induced paw edema at 50 mg/kg, po measured after 4 hrs relative to control; assay type: functional
How it was run: (§1)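 Adult male Wistar albino rats (100–150 g) were housed under a 12 h light cycle at 27 ± 2 °C with food and water. Paw edema was induced with carrageenan after oral dosing. […] Values are mean ± SEM, n = 5.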

[2] = target: T1, Prostaglandin G/H synthase 1 (Ovis aries, UniProt P05979); experiment: Inhibition of ovine COX-1 assessed as reduction in PGF2-alpha formation using arachidonic acid as substrate by enzyme immunoassay
T1 sequence (P05979 whole entry): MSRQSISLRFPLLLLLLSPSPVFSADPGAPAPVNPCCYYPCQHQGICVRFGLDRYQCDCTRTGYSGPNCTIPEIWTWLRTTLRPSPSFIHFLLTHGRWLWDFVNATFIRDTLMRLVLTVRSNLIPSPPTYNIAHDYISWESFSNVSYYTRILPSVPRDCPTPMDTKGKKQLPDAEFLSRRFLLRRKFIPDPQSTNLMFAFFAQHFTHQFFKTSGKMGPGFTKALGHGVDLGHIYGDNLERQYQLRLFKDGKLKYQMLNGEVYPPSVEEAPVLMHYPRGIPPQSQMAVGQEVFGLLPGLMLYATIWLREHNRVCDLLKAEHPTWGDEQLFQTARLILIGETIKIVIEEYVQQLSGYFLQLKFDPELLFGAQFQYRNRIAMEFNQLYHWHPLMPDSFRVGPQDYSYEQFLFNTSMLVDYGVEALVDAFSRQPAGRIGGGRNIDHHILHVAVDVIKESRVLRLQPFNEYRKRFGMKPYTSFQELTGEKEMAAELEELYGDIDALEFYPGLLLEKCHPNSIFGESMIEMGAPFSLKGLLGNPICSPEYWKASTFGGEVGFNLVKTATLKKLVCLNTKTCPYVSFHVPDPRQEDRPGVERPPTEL

[3] = system: Rattus norvegicus; experiment: Anti-inflammatory activity in Wistar albino rat assessed as inhibition of carrageenan-induced paw edema at 50 mg/kg, po measured after 2 hrs relative to control; assay type: functional; how it was run: as §1
[4] = system: Rattus norvegicus; experiment: Ulcerogenicity in Wistar albino rat assessed as damage in gastric mucosa at 50 mg/kg, po qd for 3 days measured 1 hr post last dose; assay type: toxicity, organism-based; settings: in vivo
How it was run: (§2)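 Rats were fasted 18 h, then dosed orally once daily for 3 consecutive days. Compounds were given in DMSO; controls received 10% aqueous DMSO (v/v). Ulcer index is the sum of % ulcer incidence/10, mean number of ulcers per stomach and mean ulcer severity. Values are mean ± SEM.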

[5] = Inhibition of soybean 15-LOX using arachidonic acid as substrate by enzyme immunoassay; design: species or system Glycine max
How it was run: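 Soybean 15-LOX inhibition was measured with an EIA kit following the manufacturer's instructions, in 0.1 M Tris-HCl buffer, pH 7.4. Compounds were dissolved in minimal DMSO and diluted to final concentrations of 0.001–10 μM, including 1, 5 and 10 μM. IC50 (μM) is the mean of two determinations.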

[6] = system: Rattus norvegicus; experiment: Ulcerogenicity in Wistar albino rat assessed as damage in gastric mucosa at 30.9 umol/kg, po qd for 3 days measured 1 hr post last dose; assay type: toxicity, organism-based; settings: in vivo; how it was run: as §2
[7] = system: Rattus norvegicus; experiment: Anti-inflammatory activity in Wistar albino rat assessed as inhibition of carrageenan-induced paw edema 15 mg/kg, po measured after 4 hrs relative to control; assay type: functional; how it was run: as §1
[8] = system: Rattus norvegicus; experiment: Anti-inflammatory activity against Wistar albino rat model of carrageenan-induced paw edema assessed as reduction in paw thickness at 15 mg/kg, po measured after 2 hrs relative to control; assay type: functional; how it was run: as §1

## COc1ccc(/C=C/C(=O)c2sc(-c3ccccc3)nc2C)cc1
[1]
  inhibition in vivo at 50 mg/kg: 46.9%
[2]
  pIC50: 5.07
[3]
  inhibition in vivo at 50 mg/kg: 43.8%
[4]
  UI: 4.08
[5]
  pIC50: 5.13

## C/C(=N\Nc1ccc(S(N)(=O)=O)cc1)c1sc(-c2ccccc2)nc1C
[1]
  inhibition in vivo at 50 mg/kg: 37.1%
[2]
  pIC50: 5.01
[3]
  inhibition in vivo at 50 mg/kg: 33.9%
[4]
  UI: 2.65
[5]
  pIC50: 5.07

## Cc1nc(-c2ccccc2)sc1-c1ccnn1-c1ccc(S(=O)(=O)/N=C/N(C)C)cc1
[1]
  inhibition in vivo at 50 mg/kg: 51.6%
[2]
  pIC50: 5.06
[3]
  inhibition in vivo at 50 mg/kg: 53.2%
[4]
  UI: 2.93
[5]
  pIC50: 5.11

## Cc1nc(-c2ccccc2)sc1-c1cc(C(F)(F)F)nn1-c1ccc(S(C)(=O)=O)cc1
[1]
  inhibition in vivo at 50 mg/kg: 51.6%
[2]
  pIC50: 5.32
[3]
  inhibition in vivo at 50 mg/kg: 53.2%
[4]
  UI: 2.78
[5]
  pIC50: 5.40

## C/C(=N\Nc1ccc(S(C)(=O)=O)cc1)c1sc(-c2ccccc2)nc1C
[1]
  inhibition in vivo at 50 mg/kg: 28.1%
[2]
  pIC50: 5.27
[3]
  inhibition in vivo at 50 mg/kg: 27.4%
[4]
  UI: 3.87
[5]
  pIC50: 5.20

## Cc1nc(-c2ccccc2)sc1-c1ccnn1-c1ccc(S(N)(=O)=O)cc1
[1]
  inhibition in vivo at 50 mg/kg: 54.7%
[2]
  pIC50: 5.01
[3]
  inhibition in vivo at 50 mg/kg: 54.8%
[4]
  UI: 2.48
[5]
  pIC50: 5.06

## Cc1nc(-c2ccccc2)sc1-c1cc(C(F)(F)F)nn1-c1ccc(S(N)(=O)=O)cc1
[1]
  inhibition in vivo at 50 mg/kg: 57.8%
[2]
  pIC50: 5.20
[3]
  inhibition in vivo at 50 mg/kg: 53.2%
[4]
  UI: 2.67
[5]
  pIC50: 5.27

## COc1ccc([C@@H]2CC(c3sc(-c4ccccc4)nc3C)=NN2c2ccc(S(C)(=O)=O)cc2)cc1
[1]
  inhibition in vivo at 50 mg/kg: 28.1%
[2]
  pIC50: 5.24
[3]
  inhibition in vivo at 50 mg/kg: 27.5%
[4]
  UI: 3.83
[5]
  pIC50: 5.33

## COc1ccc([C@@H]2CC(c3sc(-c4ccccc4)nc3C)=NN2c2ccc(S(N)(=O)=O)cc2)cc1
[1]
  inhibition in vivo at 50 mg/kg: 42.2%
[2]
  pIC50: 5.17
[3]
  inhibition in vivo at 50 mg/kg: 37.1%
[4]
  UI: 3.79
[5]
  pIC50: 5.23

## Cc1nc(-c2ccccc2)sc1-c1ccnn1-c1ccc(S(C)(=O)=O)cc1
[1]
  inhibition in vivo at 50 mg/kg: 48.4%
[2]
  pIC50: 4.99
[3]
  inhibition in vivo at 50 mg/kg: 46.8%
[4]
  UI: 4.35
[5]
  pIC50: 5.13

## Cc1ccc(-c2cc(C(F)(F)F)nn2-c2ccc(S(N)(=O)=O)cc2)cc1 [CELECOXIB]
[6]
  UI: 2.9
[7]
  inhibition (INH): 65.63%
[8]
  inhibition in vivo at 15 mg/kg: 59.7%

## Cc1ccc(Cl)c(Nc2ccccc2C(=O)O)c1Cl [MECLOFENAMATE SODIUM]
[5]
  pIC50: 5.25
